Data set [1] deals with T1, PCSK9/LDLR (Homo sapiens) (UniProt Q8NBP7+P01130). Put plainly: Inhibition of recombinant His-tagged PCSK9 (unknown origin) binding to recombinant […] AB domain (unknown origin) at 10 uM measured after 2 hrs by ELISA. In kind it is protein assay. The method, boiled down: (§1)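 Commercial kit: compound added with His-tagged PCSK9 to wells coated with recombinant LDLR-AB domain. Bound His-PCSK9 quantified by absorbance at 450 nm. Mean ± s.d. of three independent experiments in duplicate.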

Data set [2] concerns the target T1, PCSK9/LDLR (Homo sapiens). Put plainly: Inhibition of PCSK9 (unknown origin) interaction with LDLR expressed in human HepG2 cells assessed as increase LDLR level on cell membrane at 10 uM measured after 2 hrs by in-cell Western analysis. The data set is classed as cell-based.
The target in data set [3] is T1, PCSK9/LDLR (Homo sapiens). The data set can be described thus: Inhibition of recombinant His-tagged PCSK9 (unknown origin) binding to recombinant […] AB domain (unknown origin) at 100 uM measured after 2 hrs by ELISA relative to control. The data set is classed as protein assay. The method, boiled down:
as §1

The target of data set [4] is T1, PCSK9/LDLR (Homo sapiens). The data set can be described thus: Inhibition of PCSK9 (unknown origin) interaction with LDLR expressed in human HepG2 cells assessed as increase in LDL uptake level at 10 uM measured after 2 hrs by LDL-Dylight 550 dye based fluorescence assay. The data set is classed as cell-based.
Data set [5] concerns the target T2, PCSK9/LDLR (Homo sapiens, UniProt Q8NBP7). Put plainly: (§2) Inhibition of recombinant His-tagged PCSK9 (unknown origin) binding to recombinant […] AB domain (unknown origin) measured after 2 hrs by ELISA. In kind it is protein assay. The gist of the method:
as §1
(In general: In an ELISA, binding on a coated surface is turned into a signal by an enzyme label.)

Data set [6] concerns the target T1, PCSK9/LDLR (Homo sapiens). Described as §2. The data set is classed as protein assay. The method, boiled down:
as §1

For another data set, the system named is HepG2. The data set can be described thus: Cytotoxicity against human HepG2 cells assessed as reduction in cell viability at 0.1 to 10 uM measured after 48 hrs by MTT assay. In kind it is cell-based. To be noted: hepg2, 48 h.
The target in data set [7] is T1, PCSK9/LDLR (Homo sapiens). Put plainly: Inhibition of PCSK9 (unknown origin) interaction with LDLR expressed in human HepG2 cells assessed as LDLR level on cell membrane at 1 uM measured after 2 hrs by in-cell Western analysis (reference value: 30.5 to 47.2%). The data set is classed as cell-based. Also noted: scale not given: the % may be the effect or the level left.

Data set [8] deals with T1, PCSK9/LDLR (Homo sapiens). Put plainly: Inhibition of PCSK9 (unknown origin) interaction with LDLR expressed in human HepG2 cells assessed as LDL uptake level at 1 uM measured after 2 hrs by LDL-Dylight 550 dye based fluorescence assay (reference value: 34.8 to 67%). In kind it is cell-based. Also noted: scale not given: the % may be the effect or the level left.
Data set [9] has as its target T1, PCSK9/LDLR (Homo sapiens). The data set can be described thus: Inhibition of PCSK9 (unknown origin) interaction with LDLR expressed in human HepG2 cells assessed as LDL uptake level at 10 uM measured after 2 hrs by LDL-Dylight 550 dye based fluorescence assay (reference value: 34.8 to 67%). In kind it is cell-based. Further details: scale not given: the % may be the effect or the level left.

Data set [10] addresses T1, PCSK9/LDLR (Homo sapiens). Put plainly: Inhibition of PCSK9 (unknown origin) interaction with LDLR expressed in human HepG2 cells assessed as increase LDLR level on cell membrane measured after 2 hrs by in-cell Western analysis. The data set is classed as cell-based.
The target in data set [11] is T1, PCSK9/LDLR (Homo sapiens). The data set can be described thus: Inhibition of PCSK9 (unknown origin) interaction with LDLR expressed in human HepG2 cells assessed as LDLR level on cell membrane at 0.1 uM measured after 2 hrs by in-cell Western analysis (reference value: 30.5 to 47.2%). The data set is classed as cell-based. Further details: scale not given: the % may be the effect or the level left.

Data set [12] addresses T1, PCSK9/LDLR (Homo sapiens). Put plainly: Inhibition of PCSK9 (unknown origin) interaction with LDLR expressed in human HepG2 cells assessed as LDLR level on cell membrane at 10 uM measured after 2 hrs by in-cell Western analysis (reference value: 30.5 to 47.2%). In kind it is cell-based. Also noted: scale not given: the % may be the effect or the level left.
Data set [13] addresses T1, PCSK9/LDLR (Homo sapiens). Put plainly: Inhibition of PCSK9 (unknown origin) interaction with LDLR expressed in human HepG2 cells assessed as LDL uptake level at 0.1 uM measured after 2 hrs by LDL-Dylight 550 dye based fluorescence assay (reference value: 34.8 to 67%). The data set is classed as cell-based. Also noted: scale not given: the % may be the effect or the level left.

Data set [14] has as its target T2, PCSK9/LDLR. Put plainly: Inhibition of PCSK9 (unknown origin) interaction with LDLR expressed in human HepG2 cells assessed as increase in LDL uptake level measured after 24 hrs by LDL-Dylight 550 dye based fluorescence assay. In kind it is cell-based.
Target sequence in this assay (Q8NBP7 31-152 limits assumed): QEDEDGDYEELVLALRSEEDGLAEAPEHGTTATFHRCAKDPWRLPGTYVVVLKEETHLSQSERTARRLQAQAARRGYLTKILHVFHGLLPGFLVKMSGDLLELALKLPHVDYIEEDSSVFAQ
Target sequence in this assay (Q8NBP7 153-692 limits assumed): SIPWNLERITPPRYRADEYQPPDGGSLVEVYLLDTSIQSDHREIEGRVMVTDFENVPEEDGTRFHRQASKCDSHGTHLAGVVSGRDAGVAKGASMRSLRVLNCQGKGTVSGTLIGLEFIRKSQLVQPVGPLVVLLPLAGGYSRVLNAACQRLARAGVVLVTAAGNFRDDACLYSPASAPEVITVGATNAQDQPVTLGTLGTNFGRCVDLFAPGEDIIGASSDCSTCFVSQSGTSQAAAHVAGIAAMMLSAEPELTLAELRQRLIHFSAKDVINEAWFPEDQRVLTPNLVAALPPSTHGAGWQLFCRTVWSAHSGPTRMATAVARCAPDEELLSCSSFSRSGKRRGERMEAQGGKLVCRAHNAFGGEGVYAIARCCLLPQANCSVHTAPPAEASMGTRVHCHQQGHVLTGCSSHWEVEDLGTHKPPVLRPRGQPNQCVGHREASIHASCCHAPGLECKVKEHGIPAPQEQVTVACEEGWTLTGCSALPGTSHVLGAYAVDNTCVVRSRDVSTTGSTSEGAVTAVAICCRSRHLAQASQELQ
Target sequence in this assay (P01130 22-860 partner limits assumed): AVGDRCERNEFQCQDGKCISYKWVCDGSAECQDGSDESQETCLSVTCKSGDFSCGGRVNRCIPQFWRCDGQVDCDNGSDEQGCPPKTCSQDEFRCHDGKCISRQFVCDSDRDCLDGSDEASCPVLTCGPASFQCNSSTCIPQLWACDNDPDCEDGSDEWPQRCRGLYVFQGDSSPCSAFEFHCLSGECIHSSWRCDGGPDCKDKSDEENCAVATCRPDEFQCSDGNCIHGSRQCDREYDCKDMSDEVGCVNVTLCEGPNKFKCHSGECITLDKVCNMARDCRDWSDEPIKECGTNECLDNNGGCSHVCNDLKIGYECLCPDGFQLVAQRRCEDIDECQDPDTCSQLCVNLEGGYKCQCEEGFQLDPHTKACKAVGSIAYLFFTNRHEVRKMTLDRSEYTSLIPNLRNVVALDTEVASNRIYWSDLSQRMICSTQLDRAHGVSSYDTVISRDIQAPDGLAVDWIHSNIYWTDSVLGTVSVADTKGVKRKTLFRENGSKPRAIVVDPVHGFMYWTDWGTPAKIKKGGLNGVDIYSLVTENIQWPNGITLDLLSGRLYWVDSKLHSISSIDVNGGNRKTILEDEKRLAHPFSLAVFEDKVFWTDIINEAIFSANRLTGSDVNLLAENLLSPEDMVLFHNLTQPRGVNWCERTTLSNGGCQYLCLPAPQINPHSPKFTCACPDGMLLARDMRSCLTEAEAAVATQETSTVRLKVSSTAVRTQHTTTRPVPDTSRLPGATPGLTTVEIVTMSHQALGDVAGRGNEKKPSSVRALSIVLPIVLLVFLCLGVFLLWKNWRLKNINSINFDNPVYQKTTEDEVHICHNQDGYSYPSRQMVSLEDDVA

The source of these data is ChEMBL document CHEMBL4359840, “Computationally Driven Structure Optimization, Synthesis, and Biological Evaluation of Imidazole-Based Proprotein Convertase Subtilisin/Kexin 9 (PCSK9) Inhibitors” (J Med Chem, 2019).

Active and inactive are the calls of the source. No cut-off for these calls is given here. Some results are limits rather than exact numbers.

T1 sequence (P01130 22-860 partner limits assumed): as above
T1 sequence (Q8NBP7 31-152 limits assumed): as the sequence (Q8NBP7 31-152 limits assumed) above
T1 sequence (Q8NBP7 153-692 limits assumed): as the sequence (Q8NBP7 153-692 limits assumed) above

In the case of `COc1ccc(-c2cnc(-c3cncn3Cc3ccccc3)n2C)cc1`, the inhibition entry in data set [1], in data set [2] and in [4] was “inactive” throughout. In addition, the inhibition (in general, the drop in the measured response relative to a control, in per cent) in data set [3] was 18.2%.

For `CNCCCCCn1cncc1-c1ncc(-c2ncc(-c3ccc(OC)cc3)n2C)n1CCc1ccccc1`, at PCSK9/LDLR [5], the IC50 (as a rule, the midpoint of a concentration-inhibition curve) was found to be 3.06 µM. Further, the inhibition result in data set [6] is “Dose-dependent effect”.

For `CNCCCCCn1cncc1-c1ncc(-c2ncc(-c3ccc(OC)cc3)n2C)n1Cc1ccccc1`, the IC50 at PCSK9/LDLR [5] was found to be 1.38 µM. The inhibition entry in data set [6] and in data set [10] was “Dose-dependent effect” throughout. Moreover, the Activity result in the data set with HepG2 is “Non-Toxic”; in data set [7], < 101%; in [8] it was < 104%; in [9], 101%; in [11], < 77.7%; in [12], < 102%. Besides, the Activity in data set [13] amounted to 63.6%.

As to H-LILPKHSDAD-OH, the IC50 at PCSK9/LDLR [5] came to 1.6 µM. In addition, the Activity is < 93.9% in data set [7] and < 104% in [8].

Turning to `Cn1cncc1-c1ncc(-c2ncc(-c3ncc(-c4ccccc4)n3C)n2C)n1C`, the EC50 (in general, the concentration at which the effect is half-maximal) at PCSK9/LDLR [14] was determined as 6 µM.

With `CC(C)C[C@H](C(=O)N1CCN([C@@H](CC(N)=O)C(=O)N[C@@H](CCCNC(=N)N)C(=O)N[C@H]2CCOC2=O)CC1)N1C(=O)N[C@@H](CC(=O)O)C1=O`, the IC50 on PCSK9/LDLR [5] was 20 to 40 µM.
